A selection: hits, their analogues and other compounds. The true share with any hit is near 2.3%.
HNF4A DNA FP = change in binding of human HNF4A to DNA, primary screen, biochemical, fluorescence polarization, FITC-DNA; activity change, % at 10 µM; 0.3% of 360,000 active; Hepatocyte nuclear factor 4-alpha (Homo sapiens), P41235; AID 1224865, 2016; 1 h; in the data active = activity change above about 30%, passing the limit was not always enough
CRFBP-R2 block = antagonists of CRF-BP/CRF-R2 complex, primary screen, cell-based, HEK293, calcium dye fluorescence, uHTS | CRF-induced calcium fluorescence | inhibition, % at 11.8 µM | 0.59% of 350,000 active;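 active = inhibition of the ligand-induced calcium signal above about 50% at the single tested concentration, limit read from the data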
CRFBP-R2 agonist = agonists of CRF-BP/CRF-R2 complex, primary screen, cell-based, HEK293, calcium dye fluorescence, uHTS; activation, % at 13.2 µM; 0.46% of 350,000 active; calcium dye fluorescence (FLIPR); percent of saturating CRF peptide response;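 active = activation of at least 50%, plus an integration ratio under a set limit after plate pattern correction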;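 also: plate controls were neutral control wells without compound for no effect and CRF at EC100 for full effect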
CSN deneddyl inh = inhibitors of CSN-mediated cullin deneddylation, primary screen, biochemical, fluorescence polarization, uHTS | Purified CSN, SCF-Nedd8-OG deneddylation | inhibition, % at 12.5 µM | 0.38% of 360,000 active | AID 651999, 2013;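 active = pattern-corrected inhibition above about 35%, with an unprinted fluorescence ratio check between 0.5 and 1.5, limit read from the data, passing the limit was not always enough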;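 also: 0% = enzyme with substrate and 100% = substrate without enzyme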
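Test system: Human Csn5 produced in HEK293T cells | Compound: 12.5 µM single point | Times: 90 min, room temperature | Signal: Fluorescence polarization readout | Read-out basis: % inhibition of substrate cleavage by Csn5 | Controls: no-enzyme wells high, enzyme-with-substrate wells low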
Rpn11 block = Rpn11 (PSMD14) deubiquitinase inhibitors, primary screen, biochemical, fluorescence polarization, uHTS; human 26S proteasome, Ub4-pepOG fluorescence polarization; 20S core pre-blocked with epoxomicin; calls only at 20 µM; 0.59% of 360,000 active; AID 588493, 2011;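 active = inhibition at 20 µM, scaled to each plate's controls, above about 33%, limit read from the data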
TPT1 inhibitor = Candida albicans TPT1 enzyme inhibitors, primary screen, biochemical, fluorescence polarization; AID 1962, 2009; 0.81% of 300,000 active; tRNA 2'-phosphotransferase TPT1 (Candida albicans SC5314); inhibition, % at 5 µM; recombinant caTPT1, FP RNA substrate dephosphorylation;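 active = inhibition above the mean of all tested compounds plus 3 SD, set per screening campaign, cut at about 24% in these data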;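 also: plate controls were DMSO alone for no effect and ferristatin control at 100 nM for full effect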
Rpn11 confirm = Rpn11 (PSMD14) deubiquitinase inhibitors, confirmation, biochemical, fluorescence polarization, single concentration; shares compounds with Rpn11 block; purified human 26S proteasome, Ub4-pepOG fluorescence polarization; proteasome pretreated with epoxomicin; inhibition, % at 20 µM; 29% of 1,900 active; AID 602318, 2012
MMP-2 inh = MMP-2 enzyme inhibition, confirmation, counter-screen for RPN11 inhibitor project, biochemical, fluorescence, single concentration | shares compounds with Rpn11 block | recombinant MMP-2, FRET peptide cleavage fluorescence | inhibition, % at 20 µM | 4% of 1,900 active | AID 602330, 2012;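 also: human MMP-2 activated beforehand with APMA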
Target sequence (P08253 whole entry, looked up): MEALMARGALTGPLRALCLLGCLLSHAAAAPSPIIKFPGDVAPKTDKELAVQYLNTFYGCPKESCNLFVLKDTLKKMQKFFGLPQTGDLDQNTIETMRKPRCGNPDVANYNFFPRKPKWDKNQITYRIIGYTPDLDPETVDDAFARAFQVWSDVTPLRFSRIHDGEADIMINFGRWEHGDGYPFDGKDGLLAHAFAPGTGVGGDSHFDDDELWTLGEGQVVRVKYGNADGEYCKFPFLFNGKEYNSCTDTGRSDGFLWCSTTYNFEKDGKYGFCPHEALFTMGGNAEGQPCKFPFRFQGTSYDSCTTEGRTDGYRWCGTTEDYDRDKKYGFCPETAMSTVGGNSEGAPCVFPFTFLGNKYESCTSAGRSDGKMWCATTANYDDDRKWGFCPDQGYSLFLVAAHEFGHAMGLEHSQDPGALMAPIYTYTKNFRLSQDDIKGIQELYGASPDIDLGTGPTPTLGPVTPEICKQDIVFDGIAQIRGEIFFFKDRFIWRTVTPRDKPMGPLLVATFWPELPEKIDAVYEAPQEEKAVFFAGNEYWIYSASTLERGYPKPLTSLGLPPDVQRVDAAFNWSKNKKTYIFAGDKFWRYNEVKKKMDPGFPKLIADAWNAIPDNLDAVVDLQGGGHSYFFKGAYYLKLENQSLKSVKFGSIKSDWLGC
Thrombin inh = bovine thrombin protease inhibition, confirmation, counter-screen for Rpn11 inhibitor project, biochemical, fluorescence polarization, single concentration | shares compounds with Rpn11 block | bovine thrombin cleavage of Ub4-pepOG | inhibition, % at 20 µM | 13% of 1,900 active | AID 602333, 2012;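 active = mean inhibition at least 40% at 20 µM, or signal 3 deviations below plate average, so some actives read negative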;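 also: plate controls were thrombin with DMSO for no effect and buffer wells lacking thrombin for full effect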
Numbers without * were called inactive; i = inactive; x = no result given; + = active, no number. Rule as the data show it, unless noted: active = inhibition above about 40%; inactive = the rest.

SMILES | HNF4A DNA FP | CRFBP-R2 block | CRFBP-R2 agonist | CSN deneddyl inh | Rpn11 block | TPT1 inhibitor | Rpn11 confirm | MMP-2 inh | Thrombin inh
O=C(N/N=C/c1ccncc1)c1cccc(NC(=O)c2ccc(Cl)cc2)c1 | 12 | 20 | -3 | 78* | + | -2 | 47* | -1 | 0
CCc1nc2oc3ccccc3c(=O)c2c(=O)n1-c1ccc(C)cc1 | -13 | 9 | 0 | 5 | + | 19 | 47* | -18 | 22
O=C(O)c1cc(N/N=C/C=C/c2ccccc2[N+](=O)[O-])ccc1Cl | -1 | 10 | -3 | -1 | i | -2 | x | x | x
Cc1csc(NC(=O)CSc2sc3c(O)cc(=O)[nH]c3c2C#N)n1 | -13 | 6 | -1 | 15 | i | 4 | x | x | x
CC1(C)CC(O)C(C(O)c2cccc([N+](=O)[O-])c2)C(C)(C)N1 (stereo unspecified) | 1 | 25 | -1 | -3 | i | 4 | x | x | x
CS(=O)(=O)c1ccc(C(=O)NCc2ccc(F)cc2)cc1 | 1 | -9 | 1 | 4 | i | -3 | x | x | x
Cc1cc(C)c(NS(=O)(=O)c2ccc3c(c2)oc(=O)n3C)c(C)c1 | -3 | -4 | 1 | 2 | i | x | x | x | x
COc1ccc(O)c(C(=O)c2cnn(C(=O)c3ccc(C)cc3)c2)c1 | 23 | -3 | -1 | 12 | + | x | -3 | -34 | -11
O=C(CCS(=O)(=O)c1ccc(Cl)cc1)Nc1nccs1 | 2 | 6 | 0 | -2 | i | x | x | x | x
O=C(Nc1ccc2c(c1)OCO2)c1cc(C2CCCCN2C(=O)c2ccccc2)on1 (stereo unspecified) | 0 | x | x | 0 | i | x | x | x | x
O=C(CCOc1ccccc1)NCC(c1ccco1)N1CCCCC1 (stereo unspecified) | 51* | 5 | 1 | -5 | + | 2 | -9 | -55 | -4
COc1ccccc1NC(=O)c1sc2ncn(CC(=O)Nc3ccccc3)c(=O)c2c1C | 11 | -7 | 1 | 6 | + | 4 | 27 | 18 | 9
CN(C)CCCNc1ccc(-c2n[nH]c(=O)c3ccccc23)cc1[N+](=O)[O-] | 2 | -10 | 0 | 4 | + | -6 | 8 | -11 | -16
O=C(CC1OC(=O)c2ccccc21)Nc1cc(Cl)ccc1N1CCCC1 (stereo unspecified) | 6 | 8 | 0 | 16 | + | 4 | 62* | -7 | -13
O=C(C[n+]1ccc(C(=O)N/N=C/c2ccc(Br)cc2)cc1)c1ccccc1 | -1 | 34 | 0 | -4 | i | 8 | x | x | x
CCOC(=O)/C=c1\s/c(=C\c2ccc(C(F)(F)F)cc2)c(=O)n1CC(=O)NCc1ccco1 | 10 | -4 | 8 | 12 | + | 23 | 36 | -29 | 38
O=C(Nc1ccc2c(c1)nc1n2CCOC1)C1CCCCC1 | 0 | 3 | -1 | 1 | + | -5 | 0 | -22 | -9
O=S(=O)(c1ccccc1)N1N=C(c2ccc(O)cc2)CC1c1ccco1 (stereo unspecified) | 10 | -3 | -3 | 0 | i | 4 | x | x | x
O=C(c1ccc2c(c1)OCCO2)C1CCN(C(=O)Nc2ccccc2F)CC1 | 4 | -6 | 0 | -1 | i | -2 | x | x | x
O=C(c1ccnc(Cl)c1)N1CCCC(N2CCN(c3ccccc3F)CC2)C1 (stereo unspecified) | 2 | -13 | -1 | 1 | + | 2 | 4 | -26 | -12
CN(CC(=O)Nc1ccc(Cl)cc1)C(=O)CCc1nc2sc3c(c2c(=O)[nH]1)CCCC3 | 11 | 1 | 4 | 13 | + | 23 | 72* | -31 | 26
C#CCOCCOCCOCCNc1nc(N2CCN(C(=O)[C@H](CO)n3cc([C@@H](N)C(C)C)nn3)CC2)nc(N2CCN(C(=O)[C@H](CO)n3cc([C@@H](N)C(C)C)nn3)CC2)n1 | 8 | -6 | -2 | 0 | i | x | x | x | x
COc1cccc(N2C(=O)CC(Nc3ccc(N4CCOCC4)cc3)C2=O)c1 (stereo unspecified) | 0 | -3 | 1 | -3 | i | 0 | x | x | x
Nc1nc(SCc2ccc(Cl)cc2Cl)nc2nc3c(cc12)CCCC3 | 21 | 23 | -2 | 16 | + | 3 | 46* | 2 | -25
COc1ccc(NC(=O)CCn2c(=S)[nH]c3ccccc3c2=O)cc1Cl | 42* | 8 | -1 | 15 | + | x | 63* | 34 | -12
SMILES | HNF4A DNA FP | CRFBP-R2 block | CRFBP-R2 agonist | CSN deneddyl inh | Rpn11 block | TPT1 inhibitor | Rpn11 confirm | MMP-2 inh | Thrombin inh
Cc1ccc(-c2nn(CC(=O)NCc3cc(-c4nn(C)c(=O)c5ccccc45)ccc3C)c(=O)c3ccccc23)cc1 | -8 | -13 | 19 | 27 | + | -5 | 7 | -20 | -3
O=S(=O)(c1cccc(NC(=S)N2CCN(c3ccc(F)cc3)CC2)c1)C(F)F | 1 | -32 | 0 | 0 | i | 0 | x | x | x
O=C(NC(=S)NNC(=O)c1ccc(Cl)cc1Cl)c1cccnc1 | 0 | -7 | -1 | -5 | i | 0 | x | x | x
CCN(Cc1ccccc1)C1CCN(Cc2ccc(SC)cc2)CC1 | 7 | -2 | -1 | -8 | i | 1 | x | x | x
Cc1ccc2nc(N3CCC(C(=O)O)CC3)nc(-c3ccccc3)c2c1 | 2 | -12 | 2 | 2 | i | -7 | x | x | x
CCOC(=O)c1cn2nc(-c3ccc(OCC)cc3)cc2nc1C1CCN(C(=O)OC(C)(C)C)CC1 | 0 | -25 | -1 | 3 | i | -2 | x | x | x
NC(=O)C(=O)N/N=C/c1cccc(C(F)(F)F)c1 | 0 | 13 | -2 | -3 | i | 3 | x | x | x
CC(C)CNc1c(N)n(CC(C)C)c(=O)[nH]c1=O | -6 | -11 | 3 | -3 | i | x | x | x | x
CCOC(=O)C1CCCN(C2=NC(=O)/C(=C/c3ccc(O)c(OC)c3)S2)C1 (stereo unspecified) | 10 | -3 | 5 | 19 | + | 20 | 43* | -30 | 26

From PubChem
